Experimental data published in ChEMBL document CHEMBL2034823, “Synthesis and antiviral activity of certain second generation methylenecyclopropane nucleosides” (Bioorg Med Chem, 2012).
pIC50: −log10 of the molar value.

Tests used:
[1] = Antiviral activity against HHV-6B infected in human Molt3 cells assessed as reduction in viral DNA after 7 days by hybridization assay; assay type: functional, cell-based, Human herpesvirus 6B; details: Human betaherpesvirus 6B, MOLT-3, 168 h
How it was run: (§1)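 Compound serially diluted in medium. Uninfected HSB-2 cells were infected with HHV-6A (GS)-infected HSB-2 cells, and Molt-3 cells with HHV-6B (Z29)-infected Molt-3 cells. Incubation 7 days at 37 °C. Lysis in 4.5 M NaCl/1.2 M NaOH, then transfer to nylon membrane. Viral DNA quantified by digoxigenin-probe hybridization and EC50 calculated. Duplicate wells.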

[2] = Cytotoxicity against human BCBL1 cells after 7 days by Cell-Titer Glo assay; assay type: cell-based
How it was run: (§2)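 Uninfected Akata, BCBL1, HSB-2 or MOLT-3 cells incubated with compound for seven days under the matching antiviral-assay conditions. CellTiter-Glo added and luminescence read. CC50 is the concentration reducing cell number by 50%.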

Human alphaherpesvirus 2 = test: Antiviral activity against HSV-2 infected in human HFF cells assessed as reduction in cytopathic effect after 3 days by crystal violet staining; assay type: functional, organism-based; details: Human alphaherpesvirus 2, HFF, 72 h
How it was run: (§3)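 Compound diluted over HFF monolayers, then HSV-1 (E-377) or HSV-2 (MS) added at MOI about 0.01 PFU/cell. Held 3 days in humidified 5% CO2. Stained 4 h with 0.1% crystal violet in formalin, rinsed, dried 24 h, and absorbance read at 595 nm. EC50 is 50% CPE reduction. Duplicate wells.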

[3] = Cytotoxicity against human MOLT3 cells after 7 days by Cell-Titer Glo assay; assay type: cell-based, MOLT-3; how it was run: as §2
[4] = Cytotoxicity against human Akata cells after 7 days by Cell-Titer Glo assay; assay type: cell-based; how it was run: as §2
Human alphaherpesvirus 1 = test: Antiviral activity against HSV-1 infected in human HFF cells assessed as reduction in cytopathic effect after 3 days by crystal violet staining; assay type: functional, organism-based; details: Human alphaherpesvirus 1, HFF, 72 h; how it was run: as §3
[5] = Antiviral activity against HHV-6A infected in human HSB2 cells assessed as reduction in viral DNA after 7 days by hybridization assay; assay type: functional, cell-based, Human herpesvirus 6A; details: Human betaherpesvirus 6A, HSB2, 168 h; how it was run: as §1
[6] = Cytotoxicity against human HSB2 cells after 7 days by Cell-Titer Glo assay; assay type: cell-based, CCRF-HSB-2; how it was run: as §2
Human gammaherpesvirus 8 = test: Antiviral activity against HHV-8 infected in human BCBL1 cells assessed as reduction in viral DNA after 7 days by qPCR analysis; assay type: functional, organism-based; details: Human gammaherpesvirus 8, BCBL1, 168 h
How it was run: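 BCBL1 cells kept in RPMI 1640 with 10% FBS, penicillin, gentamycin and L-glutamine. Lytic infection induced with phorbol 12-myristate 13-acetate, then cells added to triplicate compound dilutions. Incubation 7 days at 37 °C in humidified CO2. EC50 is the concentration halving viral DNA accumulation.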

[7] = Cytotoxicity against human HFF cells after 3 to 8 days by crystal voilet staining; assay type: cell-based
How it was run: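 Uninfected HFF cells exposed to the same concentrations as in the CPE assays (3 days for HSV, 7 for VZV, […]). Stained with crystal violet. CC50 is the concentration reducing cell number by 50%. Duplicate wells.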

Human gammaherpesvirus 4 = test: Antiviral activity against EBV Akata infected in human Akata cells assessed as reduction in viral DNA after 72 hrs by hybridization assay; assay type: functional, organism-based; details: human gammaherpesvirus 4, Akata
How it was run: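 Akata cells kept in RPMI 1640 with 10% FBS, L-glutamine, penicillin and gentamicin. Latent infection was switched to productive by adding goat anti-human IgG, and cells were seeded into compound dilutions made in growth medium. After 72 h the DNA was denatured and blotted onto nylon membrane. Viral DNA was measured with a digoxigenin-labeled probe plus anti-hapten antibody. EC50 is the concentration halving viral DNA. Duplicate wells.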

Human alphaherpesvirus 3 = test: Antiviral activity against VZV infected in human HFF cells assessed as reduction in cytopathic effect after 7 days by crystal violet staining; assay type: functional, organism-based; details: Human alphaherpesvirus 3, HFF, 168 h
Human betaherpesvirus 5 = test: Antiviral activity against HCMV infected in human HFF cells assessed as reduction in cytopathic effect after 8 days by plaque reduction assay; assay type: functional, organism-based; details: Human betaherpesvirus 5, HFF, 192 h
How it was run: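 HFF monolayers seeded 2 days ahead and infected with AD169 at about 30 plaques per well, with 1 h adsorption. Compound was then added in MEM with 2% FBS, L-glutamine, penicillin, gentamycin and pooled human gamma globulin. After 8 days, neutral red stain and plaque counts by stereomicroscope. EC50 interpolated. Duplicate wells.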

Compound	pIC50 [1]	CC50 at 168 h [2] [µM]	pIC50 (Human alphaherpesvirus 2)	CC50 at 168 h [3] [µM]	CC50 at 168 h [4] [µM]	pIC50 (Human alphaherpesvirus 1)	pIC50 [5]	CC50 at 168 h [6] [µM]	pIC50 (Human gammaherpesvirus 8)	CC50 [7] [µM]	pIC50 (Human gammaherpesvirus 4)	pIC50 (Human alphaherpesvirus 3)	pIC50 (Human betaherpesvirus 5)
CCCCCCCCOc1nc(N)nc2c1ncn2/C=C1/CC1(CO)CO	4.94	> 20	< 3.52	> 20	> 20	< 3.52	< 4.70	> 20	< 4.70	> 300	4.89	< 4.00	4.54
Nc1nc(OCC(F)(F)F)c2ncn(/C=C3/CC3(CO)CO)c2n1	5.05	> 20	< 3.52	> 20	> 20	< 3.52	< 4.70	> 20	4.72	> 300	5.85	< 3.52	5.25
COCCOc1nc(N)nc2c1ncn2/C=C1/CC1(CO)CO	< 4.70	> 20	< 3.52	> 20	> 20	< 3.52	< 4.70	> 20	< 4.70	> 300	4.70	4.86	4.77
Nc1nc(OCc2ccccc2)c2ncn(/C=C3/CC3(CO)CO)c2n1	< 4.70	> 20	< 3.52	> 20	> 20	< 3.52	< 4.70	> 20	< 4.70	> 300	< 4.70	4.28	4.35
CSc1nc(N)nc2c1ncn2/C=C1/CC1(CO)CO	4.94	> 20	< 3.52	> 20	> 20	< 3.52	< 4.00	> 100	< 4.70	> 300	4.94	< 4.22	< 4.30
CCCSc1nc(N)nc2c1ncn2/C=C1/CC1(CO)CO	4.84	> 20	< 3.52	> 20	> 20	< 3.52	4.20	98	< 4.70	> 300	< 4.70	< 3.52	4.38
CC(C)Sc1nc(N)nc2c1ncn2/C=C1/CC1(CO)CO	5.12	> 20	< 3.52	> 20	> 20	< 3.52	4.15	94	< 4.70	> 300	5.51	< 4.22	5.40
CCCCSc1nc(N)nc2c1ncn2/C=C1/CC1(CO)CO	5.15	> 20	< 3.52	> 20	> 20	< 3.52	4.12	89	< 4.70	> 300	5.60	< 3.52	< 4.30
Nc1nc(SC2CCCC2)c2ncn(/C=C3/CC3(CO)CO)c2n1	5.00	> 20	< 3.52	> 20	> 20	< 3.52	4.46	91	< 4.70	> 300	6.05	< 3.52	< 4.30
CCCCCCSc1nc(N)nc2c1ncn2/C=C1/CC1(CO)CO	5.27	> 20	< 3.52	> 20	> 20	< 3.52	< 4.70	60	< 4.70	> 300	5.15	< 3.52	< 4.30
CCCCCCCCSc1nc(N)nc2c1ncn2/C=C1/CC1(CO)CO	4.96	> 20	< 3.52	> 20	> 20	< 3.52	< 4.70	60	< 4.70	> 300	< 4.70	< 4.22	4.70
Nc1nc(SCc2ccccc2)c2ncn(/C=C3/CC3(CO)CO)c2n1	< 4.70	> 20	< 3.52	> 20	> 20	< 3.52	4.06	> 100	< 4.70	> 300	5.51	< 4.22	< 4.30
Nc1nc(N)c2nc[nH]c2n1 [2,6-DIAMINOPURINE]	4.80	67	< 3.52	> 20	> 20	< 3.52	< 4.70	> 20	4.52	> 300	4.96	< 3.52	< 3.52
Nc1nc2c(ncn2/C=C2/CC2(CO)CO)c(=O)[nH]1 [FILOCICLOVIR]	5.10	> 20	< 4.00	> 20	> 20	< 4.00	5.89	> 20	5.52	> 300	4.35	< 4.00	5.85
